From PMC11850876 (Scientific Reports, 2025)
Where two headings read alike, the source gives them in different places. Each block holds one compound with its values, some of them ahead of it.

Tests used:
[1] = DPPH radical scavenging assay; conditions: read-out: DPPH radical scavenging IC50 ± SD; DPPH 0.1 mM in MeOH, 60 min, 517 nm
Procedure, shortened: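 Each test compound was prepared at 1.0 mg/mL in DMSO and mixed 1:1 by volume with 0.1 mM DPPH in MeOH. The mixture was kept in the dark at RT for 60 min. Absorbance was read at 517 nm against a DPPH control. % scavenging = (Abs control − Abs sample)/Abs control × 100.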

[2] = test system: MCF-7 breast cancer cell line; assay: MTT cytotoxicity assay, MCF-7; format: cell-based, human; conditions: for IC50: Homo sapiens; for Selectivity Index (SI) 48 h: IC50 MCF-10 A / IC50 MCF-7, 48 h; for Selectivity Index (SI) 72 h: IC50 MCF-10 A / IC50 MCF-7, 72 h
Procedure, shortened: (§1)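 Cells came from the Pasteur Institute, Tehran, and were seeded at 5 × 10^4 cells/well. After 24 h, four concentrations of test compound were added in triplicate, with medium-only and 0.5% DMSO controls. Exposure was 48 and 72 h. MTT formazan was dissolved in DMSO and read at 570 nm. IC50 was taken from % inhibition (mean ± SD, n=3). SI = IC50 MCF-10 A / IC50 MCF-7.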

[3] = test system: healthy human breast epithelial (MCF-10 A) cell line; assay: MTT cytotoxicity assay, MCF-10 A; format: cell-based
Procedure, shortened: as §1

[4] = MCF7, 48 h, read-out: IC50 ±SD MCF-7 48 h
[5] = MCF7, 72 h, read-out: IC50 ±SD MCF-7 72 h
[6] = 48 h, read-out: IC50 ±SD MCF-10 A 48 h
[7] = 72 h, read-out: IC50 ±SD MCF-10 A 72 h

Structure (SMILES): COc1cccc2c1C(=O)c1c(O)c3c(c(O)c1C2=O)C[C@@](O)(C(=O)CO)C[C@@H]3O[C@H]1C[C@H](N)[C@H](O)[C@H](C)O1 [Doxorubicin, reference compound]
- IC50 [2, 4]: 3.42 ± 0.1 µM
- IC50 [2, 5]: 0.68 ± 0.1 µM
- Selectivity Index (SI) 48 h [2]: 3.86
- Selectivity Index (SI) 72 h [2]: 4.20
- IC50 [3, 6]: 13.2 ± 0.1 µM
- IC50 [3, 7]: 2.85 ± 0.1 µM

Structure (SMILES): O=C1O[C@H]([C@@H](O)CO)C(O)=C1O [ascorbic acid, reference compound]
- IC50 [1]: 13.6 ± 0.38 µM

More lines, main results first:

- IC50 [1]: 13.2 ± 0.74 µM
Structure (SMILES): NS(=O)(=O)c1ccc(/N=N/c2ccc(O)c(/C=N/c3ccc(O)cc3)c2)cc1 [Compound 3a, 4-((E)-(4-hydroxy-3-((E)-((4-hydroxyphenyl)imino)methyl)phenyl)diazenyl)benzenesulfonamide]
- IC50 [2, 4]: 10.9 ± 0.005 µM
- IC50 [2, 5]: 9.49 ± 0.012 µM
- Selectivity Index (SI) 48 h [2]: 1.02
- Selectivity Index (SI) 72 h [2]: 0.20
- IC50 [3, 6]: 11.18 ± 0.012 µM
- IC50 [3, 7]: 1.98 ± 0.002 µM

- IC50 [1]: 13.6 ± 0.95 µM
Structure (SMILES): NS(=O)(=O)c1ccc(/N=N/c2ccc(O)c(/C=N/c3ccccc3O)c2)cc1 [Compound 3c, 4-((E)-(4-hydroxy-3-((E)-((2hydroxyphenyl)imino)methyl)phenyl)diazenyl)benzenesulfonamide]
- IC50 [2, 4]: 21.16 ± 0.014 µM
- IC50 [2, 5]: 9.26 ± 0.002 µM
- Selectivity Index (SI) 48 h [2]: 0.79
- Selectivity Index (SI) 72 h [2]: 0.24
- IC50 [3, 6]: 16.82 ± 0.01 µM
- IC50 [3, 7]: 2.23 ± 0.001 µM

- IC50 [1]: 14 ± 1.45 µM
Structure (SMILES): COc1ccc(/N=C/c2cc(/N=N/c3ccc(S(N)(=O)=O)cc3)ccc2O)cc1 [Compound 3f, 4-((E)-(4-hydroxy-3-((E)-((4-methoxyphenyl)imino)methyl)phenyl)diazenyl)benzenesulfonamid]
- IC50 [2, 4]: 8.94 ± 0.013 µM
- IC50 [2, 5]: 7.62 ± 0.018 µM
- Selectivity Index (SI) 48 h [2]: 1.23
- Selectivity Index (SI) 72 h [2]: 0.35
- IC50 [3, 6]: 11.01 ± 0.016 µM
- IC50 [3, 7]: 2.67 ± 0.009 µM

- IC50 [1]: 12.4 ± 0.55 µM
Structure (SMILES): NC(=S)N/N=C/c1cc(/N=N/c2ccc(S(N)(=O)=O)cc2)ccc1O [Compound 3j, 2-((E)-2-hydroxy-5-((E)-(4-sulfamoylphenyl)diazenyl)benzylidene)hydrazine-1-carbothioamide]
- IC50 [2, 4]: 6.52 ± 0.007 µM
- IC50 [2, 5]: 5.27 ± 0.006 µM
- Selectivity Index (SI) 48 h [2]: 2.67
- Selectivity Index (SI) 72 h [2]: 2.13
- IC50 [3, 6]: 17.43 ± 0.019 µM
- IC50 [3, 7]: 11.26 ± 0.008 µM
